Laboratory results published in ChEMBL document CHEMBL1135819, “N-[3-(1H-imidazol-4-ylmethyl)phenyl]ethanesulfonamide (ABT-866, 1),(1) a novel alpha(1)-adrenoceptor ligand with an enhanced in vitro and in vivo profile relative to phenylpropanolamine and midodrine” (J Med Chem, 2002).
The source made the active and inactive calls. The calls are words filed in the database; no cut-off is given here.

Assays:
Oryctolagus cuniculus = species: Oryctolagus cuniculus; test: In vitro percent efficacy of compound was tested in rabbit urethra; type: functional
Canis familiaris [1] = test: Dose corresponding to a 5 mmHg increase in Intraurethral pressure (IUP) was determined in vivo in isoflurane anesthetized female beagles; type: functional, Canis lupus familiaris, Beagle
Outline: (§1)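 Female beagles under isoflurane anesthesia; MAP by chronically implanted telemetry transducer/transmitter, IUP by urethral catheter, recorded simultaneously. Increasing iv doses given; maximal effect of each dose taken within 1 min of dosing. Doses giving 5 mmHg IUP rise (IUP ED5) and 20 mmHg MAP rise (MAP ED20) calculated, nmol/kg, mean ± SEM, n ≥ 4.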

Canis familiaris [2] = test: Dose corresponding to a 20 mmHg increase in mean arterial pressure (MAP) was determined in vivo in isoflurane anesthetized female beagles; type: functional, Canis lupus familiaris, Beagle, Artery; outline: as §1
[3] = molecular target: T1, Alpha-1B adrenergic receptor (Mesocricetus auratus, UniProt P18841); test: Binding affinity towards hamster cloned Alpha-1B adrenergic receptor; value ranges from (2.0 -4.4); parameters: species or system Cricetulus griseus
T1 sequence (P18841 whole entry): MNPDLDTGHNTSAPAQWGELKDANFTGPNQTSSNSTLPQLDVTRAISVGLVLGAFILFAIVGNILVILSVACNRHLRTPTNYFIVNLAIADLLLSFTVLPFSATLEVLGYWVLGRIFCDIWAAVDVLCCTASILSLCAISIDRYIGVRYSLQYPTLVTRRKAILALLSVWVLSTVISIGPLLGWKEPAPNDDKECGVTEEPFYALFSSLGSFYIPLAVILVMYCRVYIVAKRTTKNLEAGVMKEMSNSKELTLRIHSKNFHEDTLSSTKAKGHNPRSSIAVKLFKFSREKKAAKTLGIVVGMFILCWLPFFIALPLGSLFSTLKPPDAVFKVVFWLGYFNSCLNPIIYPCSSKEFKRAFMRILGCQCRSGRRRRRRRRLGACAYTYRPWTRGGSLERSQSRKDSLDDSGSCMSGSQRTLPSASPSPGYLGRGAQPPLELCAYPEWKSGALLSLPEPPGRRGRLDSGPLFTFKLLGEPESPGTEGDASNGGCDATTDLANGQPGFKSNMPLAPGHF

[4] = molecular target: T2, Alpha-1D adrenergic receptor (Rattus norvegicus, UniProt P23944); test: Binding affinity towards rat cloned Alpha-1D adrenergic receptor; value ranges from (1.3 -1.6)
T2 sequence (P23944 whole entry): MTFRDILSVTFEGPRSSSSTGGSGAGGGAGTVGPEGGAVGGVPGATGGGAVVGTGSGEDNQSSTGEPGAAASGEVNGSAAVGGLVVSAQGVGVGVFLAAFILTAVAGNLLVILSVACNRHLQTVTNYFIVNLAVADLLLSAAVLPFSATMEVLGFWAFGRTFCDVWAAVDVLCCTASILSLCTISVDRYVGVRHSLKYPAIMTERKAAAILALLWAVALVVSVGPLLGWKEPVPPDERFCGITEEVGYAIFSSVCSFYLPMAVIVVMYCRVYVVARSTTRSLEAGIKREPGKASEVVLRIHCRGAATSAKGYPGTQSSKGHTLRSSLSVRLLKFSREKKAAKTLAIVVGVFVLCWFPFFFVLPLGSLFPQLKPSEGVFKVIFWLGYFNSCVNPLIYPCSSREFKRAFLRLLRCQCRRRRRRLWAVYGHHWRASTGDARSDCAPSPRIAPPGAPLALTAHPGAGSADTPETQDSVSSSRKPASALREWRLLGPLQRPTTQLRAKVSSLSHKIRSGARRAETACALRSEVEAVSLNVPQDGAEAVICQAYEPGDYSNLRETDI

Rattus norvegicus [5] = species: Rattus norvegicus; test: (§2) In vitro percent efficacy of compound was tested in rat aorta; type: functional
Outline: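 Isolated tissue contraction: agonist dose–response curves run in rat aorta (α1D) and rat spleen (α1B). Efficacy is the percent response relative to phenylephrine. EC50 is taken as the dose contracting the tissue 50%. Data reported ± SEM.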

[6] = molecular target: T3, Alpha-1B adrenergic receptor (Rattus norvegicus, UniProt P15823); test: Effective concentration in vitro against rat spleen Alpha-1B adrenergic receptor indicates EC50 < 15% at a concentration of 10 uM; type: tissue-based
T3 sequence (P15823 whole entry): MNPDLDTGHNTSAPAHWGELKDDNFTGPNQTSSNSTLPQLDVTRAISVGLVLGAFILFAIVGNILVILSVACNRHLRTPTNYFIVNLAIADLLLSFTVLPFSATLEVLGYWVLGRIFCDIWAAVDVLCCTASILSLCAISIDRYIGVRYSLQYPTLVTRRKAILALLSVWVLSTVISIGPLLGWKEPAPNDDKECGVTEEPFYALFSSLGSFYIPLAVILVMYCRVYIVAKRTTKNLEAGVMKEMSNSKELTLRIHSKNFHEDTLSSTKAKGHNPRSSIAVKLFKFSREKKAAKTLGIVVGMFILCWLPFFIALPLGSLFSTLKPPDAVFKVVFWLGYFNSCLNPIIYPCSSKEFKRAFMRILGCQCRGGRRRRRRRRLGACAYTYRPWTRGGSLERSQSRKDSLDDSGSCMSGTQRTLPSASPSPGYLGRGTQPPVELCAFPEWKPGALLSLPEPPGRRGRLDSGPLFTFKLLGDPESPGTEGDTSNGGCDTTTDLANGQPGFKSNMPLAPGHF

[7] = molecular target: T1, Alpha-1B adrenergic receptor; test: Binding affinity towards hamster cloned Alpha-1B adrenergic receptor; value ranges from (6.2 -7.7); parameters: species or system Cricetulus griseus
Rattus norvegicus [8] = species: Rattus norvegicus; test: as §2; type: functional; remark: listed apart in the source
[9] = molecular target: T2, Alpha-1D adrenergic receptor; test: Effective concentration in vitro against rat aorta Alpha-1D adrenergic receptor;* indicates EC50 < 15% at a concentration of 10 uM; type: tissue-based
[10] = molecular target: T2, Alpha-1D adrenergic receptor; test: Binding affinity towards rat cloned Alpha-1D adrenergic receptor; value ranges from (1.5 - 1.9)
[11] = molecular target: T4, Alpha-1A adrenergic receptor (Rattus norvegicus, UniProt P43140); test: Binding affinity towards rat submaxillary gland Alpha-1 adrenergic receptor; value ranges from (1.6 -2.5)
T4 sequence (P43140 whole entry): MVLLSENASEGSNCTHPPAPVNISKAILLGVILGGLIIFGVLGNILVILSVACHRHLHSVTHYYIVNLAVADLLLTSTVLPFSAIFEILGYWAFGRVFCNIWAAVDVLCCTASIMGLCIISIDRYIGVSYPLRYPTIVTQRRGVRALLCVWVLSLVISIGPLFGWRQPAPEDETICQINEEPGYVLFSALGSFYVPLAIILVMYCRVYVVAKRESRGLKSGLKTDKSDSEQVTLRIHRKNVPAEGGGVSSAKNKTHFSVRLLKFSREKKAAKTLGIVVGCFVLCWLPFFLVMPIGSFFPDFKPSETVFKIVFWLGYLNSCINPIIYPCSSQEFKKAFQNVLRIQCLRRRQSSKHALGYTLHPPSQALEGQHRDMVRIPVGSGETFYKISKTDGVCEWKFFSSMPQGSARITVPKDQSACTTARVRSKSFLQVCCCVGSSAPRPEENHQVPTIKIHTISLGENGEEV

Rattus norvegicus [12] = species: Rattus norvegicus; test: In vitro percent efficacy of compound was tested in rat spleen; type: functional
[13] = molecular target: T2, Alpha-1D adrenergic receptor; test: Binding affinity towards rat cloned Alpha-1D adrenergic receptor; value ranges from (5.5 -13)
[14] = molecular target: T4, Alpha-1A adrenergic receptor; test: Binding affinity towards rat submaxillary gland Alpha-1 adrenergic receptor; value ranges from (6.2 - 15)
[15] = molecular target: T1, Alpha-1B adrenergic receptor; test: Binding affinity towards hamster cloned Alpha-1B adrenergic receptor mean;value ranges from( 6.4 -14); parameters: species or system Cricetulus griseus
Rattus norvegicus [16] = species: Rattus norvegicus; test: In vitro percent efficacy of compound was tested rat spleen; type: functional
[17] = molecular target: T2, Alpha-1D adrenergic receptor; test: Antagonistic activity against Alpha-1D adrenergic receptor determined using phenylephrine challenge in rat aorta isolated tissues.; type: functional, tissue-based; conditions: read-out: pA2 (converted)
[18] = molecular target: T3, Alpha-1B adrenergic receptor; test: Antagonistic activity against Alpha-1B adrenergic receptor determined using phenylephrine challenge in rat spleen isolated tissues.; type: functional, tissue-based; conditions: read-out: pA2 (converted)
[19] = molecular target: T5, Alpha-1B adrenergic receptor (Rattus norvegicus) (UniProt P15823); test: Effective concentration in vitro against rat spleen Alpha-1B adrenergic receptor (EC50 < 15%) at a concentration of 10 uM; NA is not active; type: tissue-based
T5 sequence (whole entry): T3 sequence (P15823 whole entry)

[20] = molecular target: T4, Alpha-1A adrenergic receptor; test: Binding affinity towards rat submaxillary gland Alpha-1 adrenergic receptor; value ranges from (0.12 - 0.15)

| SMILES | Efficacy (Oryctolagus cuniculus) | ED5 (Canis familiaris [1]) | ED20 (Canis familiaris [2]) | EC50 [6] | Efficacy (Rattus norvegicus [8]) | EC50 [9] | further results |
| --- | --- | --- | --- | --- | --- | --- | --- |
| CS(=O)(=O)Nc1c(O)ccc2c1CCCC2C1=NCCN1 (stereo not drawn) | 88% | 0.16 nM/kg | 0.27 nM/kg |  |  |  | Ki [3]: 2.9 µM; Ki [4]: 1.5 µM; Efficacy (Rattus norvegicus [5]): 100% |
| COc1ccc(OC)c(C(O)CN)c1 (stereo not drawn) [DESGLYMIDODRINE] | 133% | 205 nM/kg | 250 nM/kg | 85 µM | 106% | 1.9 µM | Ki [7]: 6.9 µM; Ki [10]: 1.7 µM; Ki [11]: 2 µM; Efficacy (Rattus norvegicus [12]): 68% |
| C[C@H](N)[C@H](O)c1ccccc1 [(1R,2S)-PHENYLPROPANOLAMINE] | 68% | 1100 nM/kg | 330 nM/kg | 280 µM | 91% | 58 µM | Ki [13]: 8.4 µM; Ki [14]: 9.8 µM; Ki [15]: 9.6 µM; Efficacy (Rattus norvegicus [16]): 34% |
| CCS(=O)(=O)Nc1cccc(Cc2c[nH]cn2)c1 | 80% | 12 nM/kg | 80 nM/kg |  |  |  | Kb [17]: 0.631 µM; Kb [18]: 3.98 µM; NA [19]: inactive; Ki [20]: 0.14 µM |
